Calls of active or inactive are those of the source. The rule behind the calls is not given here.
Assays:
[1] = test system: SH-SY5Y; test: Cytotoxicity against human SH-SY5Y cells assessed as reduction in cell viability up to 50 uM incubated for 24 hrs by MTT assay; assay type: cell-based
How it was run: (§1)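 SH-SY5Y cells plated at 2.5×10^4 per well and exposed 24 h to 1–50 μM. MTT at 1 mg/mL in complete medium for 4 h, then SDS solubilisation for 24 h and absorbance read. Viability given as % of untreated control. Dunnett's test, n = 3.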

[2] = test system: SH-SY5Y; test: Neuroprotective activity in human SH-SY5Y cells assessed as reduction in H2O2-induced intracellular ROS formation at 10 uM and measured for 30 to 300 mins by DCFH-DA staining based assay; assay type: functional, cell-based
How it was run: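 SH-SY5Y cells loaded with 25 μM DCFH-DA for 45 min, then given 10 μM compound together with 300 μM H2O2. Fluorescence read at ex 485/em 530 nm over 30–300 min. Compared against H2O2 alone by Dunnett's test.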

[3] = species: Homo sapiens; test: Activation of alpha secretase in human H4 cells harboring swedish mutant form of APP assessed as increase in sAPPalpha protein level at 10 uM incubated for 24 hrs by Western blot analysis
[4] = test system: SH-SY5Y; test: Cytoprotective activity in human SH-SY5Y cells assessed as increase in Nrf2 mRNA expression level at 10 uM incubated for 6 hrs by RT-PCR analysis; assay type: functional, cell-based
How it was run: (§2)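 SH-SY5Y cells in EMEM/F-12 (1:1) with 10% heat-inactivated FBS, 37 °C, 5% CO2, exposed 6 h to 10 μM compound, final DMSO <0.1%. Total RNA extracted and Nrf2 and HO-1 mRNA quantified by real-time RT-PCR with GAPDH as endogenous reference. Mean ± SEM, experiments repeated at least three times.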

[5] = test system: SH-SY5Y; test: Neuroprotective activity in human SH-SY5Y cells assessed as reduction in H2O2-induced intracellular ROS formation at 10 uM preincubated for 24 hrs followed H2O2 addition and measured after 10 to 90 mins by DCFH-DA staining based assay; assay type: functional, cell-based
How it was run: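 SH-SY5Y cells pretreated 24 h with 10 μM compound, then loaded with 25 μM DCFH-DA for 45 min and challenged with 300 μM H2O2. Fluorescence (485/530 nm) followed from 10 to 90 min. Compared against H2O2 alone by Dunnett's test.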

[6] = test system: SH-SY5Y; test: Cytoprotective activity in human SH-SY5Y cells assessed as increase in HO1 mRNA expression level at 10 uM incubated for 6 hrs by RT-PCR analysis relative to control; assay type: functional; how it was run: as §2
[7] = test system: SH-SY5Y; test: Cytotoxicity against human SH-SY5Y cells assessed as reduction in cell viability up to 20 uM incubated for 24 hrs by MTT assay; assay type: cell-based; how it was run: as §1
[8] = target: Glutamate NMDA receptor; GRIN1/GRIN2A (Homo sapiens, UniProt Q05586+Q12879); test: Antagonist activity at GluN1a/GluN2A (unknown origin) expressed in Xenopus laevis oocytes at -60 mV holding potential by voltage clamp method; assay type: cell-based
Chain of Glutamate NMDA receptor; GRIN1/GRIN2A (Q12879 whole entry, other chains not shown, the tested form may be a part): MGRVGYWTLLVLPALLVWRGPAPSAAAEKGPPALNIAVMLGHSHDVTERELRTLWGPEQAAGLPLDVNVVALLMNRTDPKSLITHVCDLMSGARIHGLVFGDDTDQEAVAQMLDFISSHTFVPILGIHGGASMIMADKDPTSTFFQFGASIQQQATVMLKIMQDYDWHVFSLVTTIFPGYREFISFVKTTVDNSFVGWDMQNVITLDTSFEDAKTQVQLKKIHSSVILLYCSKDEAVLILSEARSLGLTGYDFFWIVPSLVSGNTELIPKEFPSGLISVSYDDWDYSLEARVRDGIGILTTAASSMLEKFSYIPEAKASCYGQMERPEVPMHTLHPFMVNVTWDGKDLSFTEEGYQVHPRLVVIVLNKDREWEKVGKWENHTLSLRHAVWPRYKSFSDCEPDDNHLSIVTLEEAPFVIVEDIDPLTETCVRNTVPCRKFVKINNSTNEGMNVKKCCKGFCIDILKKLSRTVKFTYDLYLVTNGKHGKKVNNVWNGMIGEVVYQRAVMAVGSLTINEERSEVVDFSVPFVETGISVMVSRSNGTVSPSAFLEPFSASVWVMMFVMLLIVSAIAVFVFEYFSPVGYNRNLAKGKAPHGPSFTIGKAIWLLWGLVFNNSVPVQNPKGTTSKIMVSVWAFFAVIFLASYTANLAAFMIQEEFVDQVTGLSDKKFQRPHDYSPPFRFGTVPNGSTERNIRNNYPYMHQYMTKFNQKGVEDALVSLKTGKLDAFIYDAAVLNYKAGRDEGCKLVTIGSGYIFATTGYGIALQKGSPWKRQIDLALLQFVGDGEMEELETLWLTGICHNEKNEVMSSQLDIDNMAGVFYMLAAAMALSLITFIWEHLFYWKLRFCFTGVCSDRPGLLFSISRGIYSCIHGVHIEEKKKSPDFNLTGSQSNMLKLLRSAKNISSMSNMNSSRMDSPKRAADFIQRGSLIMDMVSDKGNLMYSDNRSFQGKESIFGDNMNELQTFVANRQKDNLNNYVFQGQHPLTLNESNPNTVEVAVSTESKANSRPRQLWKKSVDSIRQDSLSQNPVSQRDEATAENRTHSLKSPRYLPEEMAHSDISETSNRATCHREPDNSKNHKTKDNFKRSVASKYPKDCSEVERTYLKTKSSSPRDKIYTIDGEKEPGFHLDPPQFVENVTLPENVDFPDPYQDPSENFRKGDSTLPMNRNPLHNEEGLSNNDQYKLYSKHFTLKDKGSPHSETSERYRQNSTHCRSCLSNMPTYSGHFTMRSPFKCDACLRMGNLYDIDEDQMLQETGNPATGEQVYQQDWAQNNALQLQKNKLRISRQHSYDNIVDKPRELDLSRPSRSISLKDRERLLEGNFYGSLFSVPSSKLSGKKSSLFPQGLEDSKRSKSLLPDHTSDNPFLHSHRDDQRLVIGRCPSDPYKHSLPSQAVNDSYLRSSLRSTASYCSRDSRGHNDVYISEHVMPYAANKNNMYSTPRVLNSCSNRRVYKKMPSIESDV
How it was run: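 Rat-free detail absent; GluN1-1a/GluN2A cRNA (1:1 by weight) injected into defolliculated oocytes, kept 3–4 days at 18 °C in modified Barth's media. Two-electrode voltage clamp at -60 mV, perfusion with 96 mM NaCl, 2 mM KCl, 1.8 mM CaCl2, 10 mM HEPES pH 7.5. Currents evoked by 100 μM NMDA + 10 μM glycine; compound 0.01–100 μM added at steady state until new plateau; % control fit to Hill equation for IC50; ≥5 oocytes.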

[9] = test system: H4; test: Effect on total intracellular APP in human H4 cells harboring swedish mutant form of APP assessed as change in full length APP protein level at 10 uM incubated for 24 hrs by Western blot analysis; assay type: cell-based; conditions: h4, 24 h
How it was run: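 H4 cells bearing Swedish APP, kept in DMEM/10% FBS under hygromycin B and blasticidin S selection, treated 24 h with 10 μM. Lysates analysed by Western blot for full-length APP. Densitometry normalized to α-tubulin. One-way ANOVA with post-hoc test.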

[10] = test system: H4; test: Cytotoxicity against human H4 cells harboring swedish mutant form of APP assessed as reduction in cell viability up to 20 uM incubated for 24 hrs by MTT assay; assay type: cell-based; conditions: h4, 24 h
[11] = test system: SH-SY5Y; test: Cytoprotective activity in human SH-SY5Y cells assessed as increase in HO1 protein level incubated for 24 hrs by Western blot analysis; assay type: functional, cell-based
How it was run: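 SH-SY5Y cells treated 24 h at 10 or 20 μM. Cells washed in ice-cold PBS, lysed in Tris/NaCl/EDTA/Triton buffer, equal protein run on reducing SDS-PAGE, blotted to PVDF. Probed with anti-HO-1 (1:1000), β-tubulin as loading control, ECL detection. Densitometry expressed as % of control ± SEM.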

[12] = test system: SH-SY5Y; test: Cytoprotective activity in human SH-SY5Y cells assessed as increase in HO1 protein level at 20 uM incubated for 24 hrs by Western blot analysis; assay type: functional
How it was run: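 SH-SY5Y human neuroblastoma cells (EMEM/Ham's F-12 with 10% heat-inactivated FBS, 37 °C, 5% CO2) treated 24 h at 10 or 20 μM, compound diluted from DMSO stock (final DMSO <0.1%). Whole-cell lysates in Tris/NaCl/EDTA/Triton buffer, SDS-PAGE and PVDF blot probed with anti-HO-1. Tubulin served as loading control, ECL detection, densitometry given as % of untreated control.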

## COc1cc(/C=C/C(=O)O)ccc1O [FERULATE]
[1]
  Activity: Non-Toxic
[2]
  Activity: Active
[3]
  activation: inactive
[4]
  Activity: inactive
[5]
  Activity: Active
[6]
  Activity: inactive
[7]
  Activity: Non-Toxic

## COc1cc(/C=C/C(=O)NCCCCNC23CC4CC(C)(CC(C)(C4)C2)C3)ccc1O
[1]
  Activity: Non-Toxic
[2]
  Activity: Active
[3]
  activation: inactive
[8]
  IC50: 23.9 µM
[9]
  Activity: Non-Toxic
[4]
  Activity: inactive
[5]
  Activity: Active
[6]
  Activity: inactive
[7]
  Activity: Non-Toxic
[10]
  Activity: Non-Toxic

## COc1cc(/C=C/C(=O)NCCCNC23CC4CC(C)(CC(C)(C4)C2)C3)ccc1O
[8]
  IC50: > 100 µM

## COc1cc(/C=C/C(=O)NCCNC(=O)C23CC4(C)CC(C)(CC(N)(C4)C2)C3)ccc1O
[8]
  IC50: > 100 µM

## COc1cc(/C=C/C(=O)NCCCCCCNC23CC4CC(C)(CC(C)(C4)C2)C3)ccc1O
[2]
  Activity: Active
[11]
  Activity: Dose-dependent effect
[3]
  activation: Active
[8]
  IC50: 6.9 µM
[9]
  Activity: Non-Toxic
[4]
  Activity: Active
[12]
  fold change (FC): 2
[5]
  Activity: Active
[6]
  Activity: 150%
[7]
  Activity: Non-Toxic
[10]
  Activity: Non-Toxic

## COc1cc(/C=C/C(=O)NCCCCNC(=O)C23CC4(C)CC(C)(CC(N)(C4)C2)C3)ccc1O
[8]
  IC50: > 100 µM

## COc1cc(/C=C/C(=O)NCCCCCNC23CC4CC(C)(CC(C)(C4)C2)C3)ccc1O
[2]
  Activity: Active
[3]
  activation: inactive
[8]
  IC50: 14.1 µM
[9]
  Activity: Non-Toxic
[4]
  Activity: inactive
[5]
  Activity: Active
[6]
  Activity: inactive
[7]
  Activity: Non-Toxic
[10]
  Activity: Non-Toxic

## COc1cc(/C=C/C(=O)NCCCNC(=O)C23CC4(C)CC(C)(CC(N)(C4)C2)C3)ccc1O
[8]
  IC50: > 100 µM

Source: ChEMBL document CHEMBL4359848, “Merging memantine and ferulic acid to probe connections between NMDA receptors, oxidative stress and amyloid-β peptide in Alzheimer's disease” (Eur J Med Chem, 2019)
